Experimental data collected from several papers.
Protocols differ between the studies behind these lines.
CDKL1: Cyclin-dependent kinase-like 1 (CDKL1, Homo sapiens, UniProt Q00532)
MAP3K11: Mitogen-activated protein kinase kinase kinase 11 (MAP3K11, Homo sapiens, UniProt Q16584)
ULK1: Serine/threonine-protein kinase ULK1 (ULK1, Homo sapiens, UniProt O75385)

With Cc1ccc(NC(=O)c2ccc(C)c(C(F)(F)F)c2)cc1C#Cc1nn(C2CCC(O)CC2)c2ncnc(N)c12 (stereo not drawn) the remaining signal was 133% (Hepatocyte growth factor receptor (MET, Homo sapiens, UniProt P08581); cell-free assay; 10 µM).
The ΔTm of Cn1c2c(c3ccccc31)C(C#N)C(C)(C)NC2=O (stereo not drawn) is reported as -0.1 °C (CDKL1; thermal stability, DSF; 10 µM).
For c1cc(-c2nnc3scnn23)ccn1, the Emax was 100% (Type II inositol 1,4,5-trisphosphate 5-phosphatase (Homo sapiens, UniProt P32019); enzyme activity, inhibitor).
With O=S1(=O)O[C@@H]2[C@H](O)[C@@H](O)[C@H](O)[C@@H](CO)[C@@H]2O1 the kinact/KI was 1070 M⁻¹ s⁻¹ (Lysosomal alpha-glucosidase (GAA, Homo sapiens, UniProt P10253); enzyme activity, inhibitor; pH 4.8).
NS(=O)(=O)c1ccc(CNc2ccnc(Nc3cccc(CN4CCOCC4)c3)n2)cc1 has a remaining activity of 95% (MAP3K11; enzyme activity, inhibitor, radiometric; 1 µM).
For Cn1c2c(c3ccc(Cl)c(Cl)c31)C(C#N)C1(CCNCC1)NC2=O (racemic), the ΔTm was 0.9 °C (CDKL1; thermal stability, DSF; 10 µM).
Nc1ncnc2occ(-c3ccc(NC(=O)Nc4cc(C(F)(F)F)ccc4F)cc3)c12 gave a remaining signal of 0.05% (Myosin-IIIa (MYO3A, Homo sapiens, UniProt Q8NEV4); cell-free assay; 20 µM).
For NS(=O)(=O)c1ccc(CNc2nc(Nc3cccc(CN4CCOCC4)c3)ncc2C2CC2)cc1, the remaining activity was 68% (MAP3K11; enzyme activity, inhibitor, radiometric; 1 µM).
With CC1(C)NC(=O)c2[nH]c3c(Cl)c(Cl)ccc3c2C1C#N (stereo not drawn) the ΔTm was 0 °C (CDKL1; thermal stability, DSF; 10 µM).
Cc1cc(NC(=O)c2cccc3cc(-c4cccc5[nH]nc(N)c45)ccc23)ccc1F has an activity vs control of 145% (Hepatocyte growth factor receptor (MET, Homo sapiens, UniProt P08581, D1228H); enzyme activity, inhibitor; 0.1 µM).
The ΔTm of Cn1c2c(Cl)c(Cl)ccc2c2cc[nH]c(=O)c21 is reported as 0.7 °C (TRAF2 and NCK-interacting protein kinase (TNIK, Homo sapiens, UniProt Q9UKE5); thermal stability, DSF; 10 µM).
With Cc1cnc(NC2CCOCC2)nc1-n1cnc(C(=O)NC(CN)c2cc(F)cc(Cl)c2)c1 (stereo not drawn) the remaining activity was 1% (Mitogen-activated protein kinase 1 (Mapk1, Mus musculus, UniProt P63085); enzyme activity, inhibitor, radiometric; 1 µM).
O=C(NCCCNc1nc(Nc2cccc(CN3CCOCC3)c2)ncc1C1CC1)C1CCC1 gave a remaining activity of 9% (ULK1; enzyme activity, inhibitor, radiometric; 1 µM).
FC(F)(F)Oc1cccc(-c2cnc3ccc(-c4ccncc4)nn23)c1 has an activity vs control of 94% (Mitogen-activated protein kinase kinase kinase 1 (MAP3K1, Homo sapiens, UniProt Q13233); enzyme activity, inhibitor, radiometric; 5 µM).
Cc1nn(CC(F)(F)F)cc1Nc1ncc(C2CC2)c(NCCc2c[nH]cn2)n1 has a remaining activity of 78% (ULK1; enzyme activity, inhibitor, radiometric; 1 µM).
CN1CCC2(CC1)NC(=O)c1c(c3ccc(Cl)c(Cl)c3n1C)C2C#N (racemic) has a ΔTm of 0 °C (CDKL1; thermal stability, DSF; 10 µM).
For NS(=O)(=O)c1ccc(CNc2nc(Nc3cccc(NC(=O)N4CCCC4)c3)ncc2C2CC2)cc1, the remaining activity was 72% (MAP3K11; enzyme activity, inhibitor, radiometric; 1 µM).
The ΔTm of Cn1c2c(c3ccc(Cl)c(Cl)c31)C(C#N)C1(CCCC1)NC2=O (stereo not drawn) is reported as 0 °C (CDKL1; thermal stability, DSF; 10 µM).
